Seven compounds from ChEMBL document CHEMBL4610003 (Bioorg Med Chem, 2020) can be followed below.

One data set relates to Vero. As to the kind of experiment: Cytotoxicity against African green monkey Vero cells assessed as reduction in cell viability incubated for 72 hrs by […] assay. The data set is classed as cell-based. The note with it: Chlorocebus sabaeus.
Data set [1] is described as follows: Oral bioavailability in CD-1 mouse at 10 mg/kg administered via gavage as single dose. The format is ADME, organism-based. The settings on record: in vivo.
A short description of data set [2]: Intrinsic clearance in human liver microsomes assessed per mg protein. The format is ADME, Microsome. The note with it: read-out: CLH. A digest of the protocol: (§1)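 Clearance of compound by human or mouse liver microsomes, expressed as µL/min/mg protein.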
Background: Liver microsomes are a subcellular fraction often used to study metabolism.

A short description of data set [3]: Intrinsic clearance in mouse liver microsomes assessed per mg protein. The note with it: read-out: CLH. The format is ADME, Microsome. A digest of the protocol: as §1
Data set [4] relates to Mycobacterium tuberculosis. As to the kind of experiment: Antimycobacterial activity against Mycobacterium tuberculosis H37Rv assessed as bacterial growth inhibition incubated for 10 days under anerobic condition followed by incubation under ambient gaseous condition for […] by low oxygen recovery assay. The data set is classed as functional. In a few lines: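 Read-out is MIC90, the lowest concentration giving 90% growth inhibition of M.tb H37Rv, in µg/mL. Bacteria were held under non-replicating, low-oxygen conditions (LORA).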

Data set [5] concerns the target Voltage-gated inwardly rectifying potassium channel KCNH2 (Homo sapiens, UniProt Q12809). The experiment in a line: Inhibition of human ERG.
Data set [6] is described as follows: Clearance in CD-1 mouse at 2 to 3 mg/kg, iv administered as single bolus dose. The format is ADME, organism-based. The settings on record: in vivo. In a few lines: (§2)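 Male CD-1 mice received a single intravenous bolus at 2–3 mg/kg. Reported values are IV clearance and the apparent volume of distribution during the terminal phase, in L/kg.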
Data set [7] has as its system Mycobacterium tuberculosis. The experiment in a line: Antimycobacterial activity against Mycobacterium tuberculosis H37Rv assessed as bacterial growth inhibition under replicating, aerobic condition by microplate Alamar blue assay. The format is functional. A digest of the protocol: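 Read-out is MIC90, the lowest concentration giving 90% growth inhibition of M.tb H37Rv, in µg/mL. Bacteria were grown under aerobic, replicating conditions (MABA).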

Data set [8] can be described thus: AUC (0 to infinity) in CD-1 mouse at 10 mg/kg, po via gavage administered as single dose. The data set is classed as ADME, organism-based. Details: dose 10 mg/kg, route oral, time infinity. The settings on record: in vivo. A digest of the protocol: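 Male CD-1 mice given a single 10 mg/kg dose by oral gavage. Exposure is reported as area under the curve from 0 to infinity in µg*h/mL.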

Data set [9] can be described thus: Apparent volume of distribution during terminal phase in CD-1 mouse at 2 to 3 mg/kg, iv administered as single bolus dose. The format is ADME, organism-based. The note with it: in vivo. In a few lines: as §2

Molecules are shown by their SMILES. Values after ≈ are worked out from the molar mass of the structure shown.

Voltage-gated inwardly rectifying potassium channel KCNH2, sequence (Q12809 whole entry): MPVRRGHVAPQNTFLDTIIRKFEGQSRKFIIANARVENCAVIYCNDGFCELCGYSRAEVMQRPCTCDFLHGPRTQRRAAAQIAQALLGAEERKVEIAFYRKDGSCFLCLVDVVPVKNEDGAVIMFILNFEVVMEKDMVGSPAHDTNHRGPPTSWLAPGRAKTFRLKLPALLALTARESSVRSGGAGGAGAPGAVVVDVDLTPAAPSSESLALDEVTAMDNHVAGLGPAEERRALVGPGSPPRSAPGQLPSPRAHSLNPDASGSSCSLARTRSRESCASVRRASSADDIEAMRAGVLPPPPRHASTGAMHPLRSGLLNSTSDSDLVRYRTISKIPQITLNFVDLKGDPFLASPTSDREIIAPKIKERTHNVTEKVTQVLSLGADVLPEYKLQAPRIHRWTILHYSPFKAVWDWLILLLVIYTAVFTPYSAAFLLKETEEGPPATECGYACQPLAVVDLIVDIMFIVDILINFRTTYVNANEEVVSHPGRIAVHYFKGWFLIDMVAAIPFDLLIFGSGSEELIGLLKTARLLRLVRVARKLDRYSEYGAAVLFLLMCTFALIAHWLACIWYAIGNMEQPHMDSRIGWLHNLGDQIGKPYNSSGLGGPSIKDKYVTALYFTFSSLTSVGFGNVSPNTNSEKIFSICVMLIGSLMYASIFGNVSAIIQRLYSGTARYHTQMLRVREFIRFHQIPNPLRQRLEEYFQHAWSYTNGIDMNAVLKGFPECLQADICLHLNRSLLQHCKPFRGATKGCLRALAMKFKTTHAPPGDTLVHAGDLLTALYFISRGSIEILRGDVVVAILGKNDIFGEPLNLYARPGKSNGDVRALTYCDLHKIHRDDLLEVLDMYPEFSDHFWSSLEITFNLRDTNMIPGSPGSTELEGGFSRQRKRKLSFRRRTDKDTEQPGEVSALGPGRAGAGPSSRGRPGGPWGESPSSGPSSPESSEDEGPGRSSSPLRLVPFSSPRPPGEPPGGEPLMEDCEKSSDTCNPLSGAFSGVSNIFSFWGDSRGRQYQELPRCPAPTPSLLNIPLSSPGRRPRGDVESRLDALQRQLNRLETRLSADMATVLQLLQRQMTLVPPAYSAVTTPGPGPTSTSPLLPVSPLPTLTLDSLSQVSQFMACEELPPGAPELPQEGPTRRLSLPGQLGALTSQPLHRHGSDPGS

As a reminder, the IC50 is the concentration needed to halve the response being measured. The bioavailability is dose-corrected exposure relative to a reference, in per cent. The term MIC90 denotes the lowest concentration that inhibits either 90% of growth or 90% of the strains tested, depending on the study. As usually defined, the clearance is a measure of how efficiently the substance is removed, as volume per time. As a reminder, the AUC(0-inf) is the area under the concentration-time curve extrapolated to infinity. As for `COc1nc2ccc(Br)cc2cc1[C@@H](c1ccnc(OC)c1OC)[C@@](O)(CCN(C)C)c1cc(SC)nc(SC)c1` (racemic), the 50% inhibitory concentration (IC50) with Vero was over 10 µg/mL; in [5] it was 2.8 µM. Moreover, the bioavailability in data set [1] turned out to be 41%. Also, the microsomal CLint amounted to 8.8 µL/min/mg in data set [2] and 10 µL/min/mg in data set [3]. In addition, the MIC90 in data set [4] and in [7] was under 0.02 µg/mL each time. For the same compound, the clearance in data set [6] was 18 mL/min/kg. Also, the total exposure AUC(0-inf) in data set [8] is 3900 ng·h/mL. Also, the Vz/F in [9] worked out at 64 L/kg.

With `COc1cccc([C@H](c2cc3cc(C#N)ccc3nc2OC)[C@@](O)(CCN(C)C)c2cc(SC)nc(SC)c2)c1F` (racemic), the IC50 in the data set on Vero was over 10 µg/mL; in [5], 5.1 µM. The compound further came in with a bioavailability in data set [1] of 28%. Further, the values for the microsomal CLint in [2] and in [3] were 15 µL/min/mg and 20 µL/min/mg, respectively. Besides, the MIC90 in data set [4] is 0.05 µg/mL (≈ 0.0844 µM); in data set [7] it was 0.03 µg/mL (≈ 0.0506 µM). Also, in data set [6], the clearance was 44 mL/min/kg. This compound returned an AUC(0-inf) in data set [8] of 1100 ng·h/mL. Moreover, in data set [9], the Vz/F came to 53 L/kg.

Regarding `COc1cc([C@](O)(CCN(C)C)[C@@H](c2cc3cc(C#N)ccc3nc2OC)c2cccc(OC)c2F)cc(SC)n1` (racemic), the 50% inhibitory concentration (IC50) with Vero was over 10 µg/mL; in data set [5] it was over 10 µM. In data set [1], this compound registered a bioavailability of 28%. Moreover, the microsomal CLint in [2] was 16 µL/min/mg; in [3] it was 36 µL/min/mg. In addition, the MIC90 in [4] turned out to be 0.04 µg/mL (≈ 0.0694 µM); in [7], 0.02 µg/mL (≈ 0.0347 µM). Moreover, the clearance in data set [6] is 42 mL/min/kg. Moreover, the AUC(0-inf) in data set [8] came out at 1100 ng·h/mL. Further, the Vz/F in [9] turned out to be 54 L/kg.

`COc1cc([C@](O)(CCN(C)C)[C@@H](c2cc3cc(Br)ccc3nc2OC)c2cccc(OC)c2F)cc(SC)n1` (racemic): the figures for the IC50 (in the data set with Vero; in data set [5]) were over 10 µg/mL and over 30 µM, respectively. The same compound returned a bioavailability in [1] of 31%. The microsomal CLint in data set [2] was determined as 4.8 µL/min/mg; in data set [3] it was 20 µL/min/mg. The MIC90 in [4] and in [7] was under 0.02 µg/mL in each case. The clearance in data set [6] amounted to 13 mL/min/kg. In addition, the AUC(0-inf) in [8] was determined as 4600 ng·h/mL. Besides, the Vz/F in data set [9] worked out at 32 L/kg.

As to `COc1cccc([C@H](c2cc3cc(Br)ccc3nc2OC)[C@@](O)(CCN(C)C)c2cc(SC)nc(SC)c2)c1F` (racemic), the IC50 is 9.6 µg/mL (≈ 14.8 µM) with Vero and over 10 µM in data set [5]. Besides, in [1], the bioavailability stood at 66%. Besides, the microsomal CLint worked out at 3.4 µL/min/mg in data set [2] and 17 µL/min/mg in data set [3]. Besides, the MIC90 in data set [4] and in data set [7] was under 0.02 µg/mL throughout. In [6], the clearance turned out to be 13 mL/min/kg. The same compound came in with an AUC(0-inf) in data set [8] of 8400 ng·h/mL. Further, the Vz/F in data set [9] was 15 L/kg.

Regarding `COc1cc([C@](O)(CCN(C)C)[C@@H](c2cc3cc(C#N)ccc3nc2OC)c2ccnc(OC)c2OC)cc(N(C)C)n1` (racemic), the IC50 was over 10 µg/mL with Vero and 3.4 µM in data set [5]. The compound further yielded a bioavailability in data set [1] of 50%. Moreover, the results for the microsomal CLint in [2] and in data set [3] were 8.4 µL/min/mg and 16 µL/min/mg, respectively. The MIC90 in data set [4] and in data set [7] was 0.06 µg/mL (≈ 0.102 µM) in each case. Besides, in data set [6], the clearance is 26 mL/min/kg. In [8], this compound displayed an AUC(0-inf) of 3300 ng·h/mL. In data set [9], the Vz/F is 14 L/kg.

Regarding `CCOc1cc([C@](O)(CCN(C)C)[C@@H](c2cc3cc(Br)ccc3nc2OC)c2c(OC)cncc2OC)cc(OC(C)C)n1` (racemic), the IC50 with Vero is over 10 µg/mL; in data set [5] it was over 10 µM. The bioavailability in [1] was found to be 58%. The microsomal CLint in data set [2] is 1.1 µL/min/mg; in data set [3], 2.3 µL/min/mg. In addition, the MIC90 in [4] and in [7] was under 0.02 µg/mL in each case. Further, the clearance in data set [6] stood at 2.7 mL/min/kg. The compound further came in with an AUC(0-inf) in data set [8] of 33000 ng·h/mL. Besides, the Vz/F in data set [9] came to 20 L/kg.
